Data on three compounds can be found in PubChem BioAssay AID624077 (The Scripps Research Institute Molecular Screening Center, 2012).

What is called inhibition is the drop in the measured response relative to a control, in per cent.

The assay has as its target Monoacylglycerol lipase ABHD6 (Mus musculus) (UniProt Q8R2Y0). The assay can be described thus: liver ABHD6 blockade after oral dosing – gel-based competitive ABPP, fluorescence, mouse, powder samples, in vivo study for DAGLb inhibitor project, late-stage follow-up (AID 624077). As to conditions: C57BL mice oral dosing, stronger effect = higher value. The method, boiled down: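 Test system: C57BL mouse liver membranes, ABHD6 | Doses: Oral 10, 5, 1 mg/kg | Schedule: 4 h oral dose-to-liver-harvest, 30 min 37 °C probe labelling | Signal: SDS-PAGE followed by in-gel fluorescence scanning | Read-out basis: Percent ABHD6 inhibition from band integrated optical density versus vehicle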

Where [1] appears, read: measured here: ABHD6 inhibition at 1 mg/kg.
Where [2] appears, read: measured here: ABHD6 inhibition at 5 mg/kg.

Monoacylglycerol lipase ABHD6 (Mus musculus), sequence (Q8R2Y0 whole entry, looked up): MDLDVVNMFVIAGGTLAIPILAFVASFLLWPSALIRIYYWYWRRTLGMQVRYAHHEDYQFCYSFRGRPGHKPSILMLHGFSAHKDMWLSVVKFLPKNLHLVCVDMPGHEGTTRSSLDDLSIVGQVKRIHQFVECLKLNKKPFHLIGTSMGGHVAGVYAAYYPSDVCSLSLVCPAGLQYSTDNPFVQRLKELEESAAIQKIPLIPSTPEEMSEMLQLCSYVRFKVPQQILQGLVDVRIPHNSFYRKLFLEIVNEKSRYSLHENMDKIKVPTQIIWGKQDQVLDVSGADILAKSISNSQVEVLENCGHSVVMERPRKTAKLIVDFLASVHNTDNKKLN

`COc1ccccc1-c1ccc(-c2cn(C(=O)N3CCCCC3Cc3ccccc3)nn2)cc1` (centres undefined): the inhibition was 100%. The compound further yielded an inhibition under setting [1] of 90%. For the same compound, the inhibition under setting [2] came out at 100%.

For the compound `COc1ccc(-c2ccc(-c3cn(C(=O)N4CCCCC4c4ccccc4)nn3)cc2)cc1` (centres undefined), the inhibition is 100%. The compound further yielded an inhibition under setting [1] of 70%. Under setting [2], this compound had an inhibition of 80%.

`O=C(N1CCCCC1Cc1ccccc1)n1cc(-c2ccc(-c3ccccc3)cc2)nn1` (centres undefined): the inhibition was 100%. Moreover, the inhibition under setting [1] was determined as 100%. Besides, under setting [2], the inhibition was 100%.
